Bioassay records (PubChem)
UCH37 DUB inh: inhibitors of human UCH37 deubiquitinase, primary screen, biochemical, Ub-AMC cleavage, fluorescence | inhibition, % (test concentration not listed) | Ubiquitin carboxyl-terminal hydrolase isozyme L5 (Homo sapiens), Q9Y5K5 | purified proteasome/UCH37 | 330,000 compounds, 0.33% hits;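 active = mean inhibition over replicate wells above about 20%, limit read from the data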
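assay system = human UCH37 enzyme supplied as purified proteasome complex | amount = proteasome at 0.15 nM in the dispensed enzyme solution | schedule = 30 min compound-proteasome preincubation then 25 min substrate reaction, room temperature | measured by = fluorescence, ex 355 nm, em 460 nm | benchmarks = no-proteasome wells (full inhibition) and compound-free wells (no inhibition)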
aDG glyco up: activators of alpha-DG glycosylation, primary screen, uHTS, Pro5-aDG cells, AlphaScreen; 360,000 compounds, 0.22% hits; alpha-DG glycosylation AlphaScreen (IIH6); 0% Pro5, 100% B10-LARGE cell signal; activation, % at 10 µM;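 active = activation of at least 8% versus controls, or a plate z-score of at least 8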;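 note: Pro5 are CHO cells carrying HIG-tagged alpha-DG that lacks glycosylation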
CTSL1 counter: Fasciola hepatica cathepsin L1 inhibitors, primary screen, counter-screen for PFM18AAP inhibitor project, biochemical, QFRET, fluorogenic peptide substrate; recombinant F. hepatica cathepsin L1, Z-Leu-Arg-MCA fluorescence; inhibition, % at 5.96 µM; 300,000 compounds, 0.49% hits;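 active = inhibition above the mean of all tested compounds plus 3 SD, set per screening campaign, cut at about 17% in these data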
PKA-R1A act: activators of PKA-R1A holoenzyme, primary screen, biochemical, fluorescence polarization, Cy5-IP20, bovine R1A, mouse PKAc; cAMP-dependent protein kinase type I-alpha regulatory subunit (Bos taurus) + …; PKA-R1A dissociation; scaled: DMSO 0%, 113 µM cGMP 100%; activation, % at 11.4 µM; 340,000 compounds, 0.083% hits; AID 504707, 2011;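 active = percent activation above the mean of all tested compounds plus 3 SD, cut at about 19% in these data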;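 note: higher means more PKAc released from R1A so a rise in polarization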
PKA-R2B act: activators of PKA-R2B holoenzyme, primary screen, biochemical, fluorescence polarization, Cy5-IP20, human; activation, % at 11.4 µM; 340,000 compounds, 0.079% hits; cAMP-dependent protein kinase catalytic subunit beta (Homo sapiens) + cAMP-dependent …; AID 504700, 2011; PKA-R2B holoenzyme dissociation; R2B truncated from residue 108, S112A mutant; 0% DMSO only, 100% 113 µM cGMP;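 active = activation above a cutoff set at the mean over all compounds plus 3 SD, cut at about 18% in these data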;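 note: higher means more holoenzyme dissociation and a rise in polarization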
aDG conf: alpha-DG glycosylation enhancers, retest, confirmation, single concentration, Pro5-aDG cells | shares compounds with aDG glyco up | IIH6 AlphaLISA; scaled to LARGE-overexpressing B10 cells as 100% | activation, % at 10 µM (by protocol) | 600 compounds, 17% hits;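 active = activation of at least 7% in one or more replicates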;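 note: cells exposed to compound for two days before detection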
Numbers stand for hits; – = inactive; · = not tested or not shown. The list is not random: actives were taken first. Their share in the collection is about 0.94%.

SMILES	UCH37 DUB inh	aDG glyco up	CTSL1 counter	PKA-R1A act	PKA-R2B act	aDG conf
COc1ccc2sc(/C=C/c3ccccc3O)[n+](C)c2c1	–	11	·	·	·	–
Cc1cccc(S(=O)(=O)c2c(N)n(Cc3ccco3)c3nc4ccccc4nc23)c1	–	21	–	–	–	–
CC1(C)S/C(=N/N=Cc2ccco2)NC1=O	–	·	·	·	·	·
CCCCCC(=O)Nc1ccc(-c2nnc3n2CCCCC3)cc1	–	–	–	–	–	·
O=C(CSc1nc2ccccc2n1CC(=O)N1CCOCC1)N1CCCC1	–	–	–	–	–	·
c1ccc2cc(-c3cc4ccccn4c3)ccc2c1	–	5.2	–	–	–	–
CCCC(=O)c1ccc(N2CCN(C(=O)c3ccccc3Br)CC2)c(F)c1	–	5.2	–	–	–	–
CCC(C)Nc1nc(-c2c[nH]c3ccccc23)cs1 (centres undefined)	·	7.7	–	–	–	6.9
Cc1ccc(S(=O)(=O)c2c(N)n(Cc3ccco3)c3nc4ccccc4nc23)cc1	–	17	–	–	–	–
CCc1ccc(Nc2cc(=O)n(C3CCCCC3)c(=O)[nH]2)cc1	–	6.9	–	–	–	–
